The source made the active and inactive calls. The rule behind the calls is not given here.
Tests used:
[1] = target: T1, Heat shock protein HSP 90-alpha (Homo sapiens, UniProt P07900); assay: Inhibition of HSP90 alpha in human HeLa cells assessed as effect on EGFR expression at 20 uM after 48 hrs by Western blot analysis relative to GAPDH (reference value: 1); type: cell-based
[2] = target: T1, Heat shock protein HSP 90-alpha; assay: Inhibition of HSP90 alpha in human HeLa cells assessed as effect on HSP70 expression at 20 uM after 48 hrs by Western blot analysis relative to alpha-tubulin (reference value: 1); type: cell-based
[3] = target: T1, Heat shock protein HSP 90-alpha; assay: Inhibition of HSP90 alpha in human HeLa cells assessed as effect on AKT phosphorylation at 10 uM after 48 hrs by Western blot analysis relative to GAPDH (reference value: 1); type: cell-based
HeLa [4] = assay: Effect on total Cdc2 expression in human HeLa cells at 20 uM after 48 hrs by Western blot analysis relative to GAPDH (reference value: 1); type: ADME, cell-based
[5] = target: T1, Heat shock protein HSP 90-alpha; assay: Inhibition of HSP90 alpha in human HeLa cells assessed as effect on EGFR expression at 10 uM after 48 hrs by Western blot analysis relative to GAPDH (reference value: 1); type: cell-based
[6] = target: T1, Heat shock protein HSP 90-alpha; assay: Inhibition of HSP90 alpha in human HeLa cells assessed as effect on Cyclin A expression at 20 uM after 48 hrs by Western blot analysis relative to GAPDH (reference value: 1); type: cell-based
HeLa [7] = assay: Effect on total ERK1 expression in human HeLa cells at 10 uM after 48 hrs by Western blot analysis relative to GAPDH (reference value: 1); type: ADME, cell-based
[8] = target: T1, Heat shock protein HSP 90-alpha; assay: Binding affinity to recombinant human HSP90 alpha by Surface plasmon resonance analysis
[9] = target: T1, Heat shock protein HSP 90-alpha; assay: Inhibition of HSP90 alpha in human HeLa cells assessed as effect on HSP70 expression at 10 uM after 48 hrs by Western blot analysis relative to alpha-tubulin (reference value: 1); type: cell-based
HeLa [10] = assay: Effect on total ERK1 expression in human HeLa cells at 20 uM after 48 hrs by Western blot analysis relative to GAPDH (reference value: 1); type: ADME, cell-based
PBMC = assay: Cytotoxicity against human PBMC up to 100 uM after 48 hrs by trypan blue exclusion assay; type: cell-based
[11] = target: T1, Heat shock protein HSP 90-alpha; assay: Inhibition of HSP90 alpha in human HeLa cells assessed as effect on HSP90 expression at 10 uM after 48 hrs by Western blot analysis relative to alpha-tubulin (reference value: 1); type: cell-based
HeLa [12] = assay: Cell cycle arrest in human HeLa cells assessed as accumulation at G2/M phase at 10 to 20 uM after 48 hrs by propidium iodide staining based flow cytometry; type: functional
Procedure, shortened: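 HeLa cells in DMEM with 10% FBS at 37 °C, 5% CO2, exposed to 10 or 20 μM for 48 h, DMSO vehicle (final ≤0.15%). Permeabilized cells stained with propidium iodide and analyzed by flow cytometry, 5000 events per sample. Percentages in hypodiploid, G0/G1, S and G2/M are given minus control values. Mean ± SD of three experiments run in duplicate.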

[13] = target: T1, Heat shock protein HSP 90-alpha; assay: Inhibition of HSP90 alpha in human HeLa cells assessed as effect on CDC2/p34 phosphorylation at Thr161 residue at 20 uM after 48 hrs by Western blot analysis relative to GAPDH (reference value: 1); type: cell-based
[14] = target: T1, Heat shock protein HSP 90-alpha; assay: Inhibition of HSP90 alpha in human HeLa cells assessed as effect on ERK1 phosphorylation at 20 uM after 48 hrs by Western blot analysis relative to GAPDH (reference value: 1); type: cell-based
HeLa [15] = assay: Effect on total AKT expression in human HeLa cells at 10 uM after 48 hrs by Western blot analysis relative to GAPDH (reference value: 1); type: ADME, cell-based
[16] = target: T1, Heat shock protein HSP 90-alpha; assay: Inhibition of HSP90 alpha in human HeLa cells assessed as effect on HSP90 expression at 20 uM after 48 hrs by Western blot analysis relative to alpha-tubulin (reference value: 1); type: cell-based
HeLa [17] = assay: Effect on total Cdc2 expression in human HeLa cells at 10 uM after 48 hrs by Western blot analysis relative to GAPDH (reference value: 1); type: ADME, cell-based
Jurkat = assay: Antiproliferative activity against human Jurkat cells after 48 hrs by MTT assay; type: functional, cell-based
Procedure, shortened: (§1)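 Cells grown in DMEM (HeLa) or RPMI 1640 (Jurkat) with 10% FBS at 37 °C and 5% CO2. Seeded at 1 × 10^4 cells/well the day before, then exposed 48 h to 10−150 μM compound (final DMSO ≤0.15% v/v), with vehicle and etoposide controls. MTT read at 550 nm; IC50 from dose–response curves versus controls; mean ± SD, ≥3 experiments in duplicate.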

[18] = target: T1, Heat shock protein HSP 90-alpha; assay: Inhibition of HSP90 alpha in human HeLa cells assessed as effect on CDC2/p34 phosphorylation at Thr161 residue at 10 uM after 48 hrs by Western blot analysis relative to GAPDH (reference value: 1); type: cell-based
HeLa [19] = assay: Antiproliferative activity against human HeLa cells after 48 hrs by MTT assay; type: functional, cell-based; procedure, shortened: as §1
[20] = target: T1, Heat shock protein HSP 90-alpha; assay: Inhibition of HSP90 alpha in human HeLa cells assessed as effect on ERK1 phosphorylation at 10 uM after 48 hrs by Western blot analysis relative to GAPDH (reference value: 1); type: cell-based
[21] = target: T1, Heat shock protein HSP 90-alpha; assay: Inhibition of HSP90 alpha in human HeLa cells assessed as effect on Cyclin A expression at 10 uM after 48 hrs by Western blot analysis relative to GAPDH (reference value: 1); type: cell-based
HeLa [22] = assay: Effect on total AKT expression in human HeLa cells at 20 uM after 48 hrs by Western blot analysis relative to GAPDH (reference value: 1); type: ADME, cell-based

For `CC1=C2C[C@]3(C)C(=O)C[C@@H](C(C)(C)O)[C@H]3C/C=C(/C)[C@@H]2CC1=O`, the fold change (FC) [1] was 1.4, the fold change (FC) [2] was 0.8 and the fold change (FC) [3] was 0.3. For the same molecule, the “fold change (FC)” value (HeLa [4]) was 1.5, the fold change (FC) [5] was 1.3 and the fold change (FC) [6] was 1.2. The “fold change (FC)” value (HeLa [7]) was 1.2, the Kd ([8]; read-out: Kd) was 0.0153 µM and the fold change (FC) [9] was 1. The “fold change (FC)” value (HeLa [10]) was 1.2, the Activity (PBMC) was “Non-Toxic” and the fold change (FC) [11] was 1.4. For the same molecule, the Activity (HeLa [12]) was “Active”, the fold change (FC) [13] was 0.1 and the fold change (FC) [14] was 0.3. The “fold change (FC)” value (HeLa [15]) was 1, the fold change (FC) [16] was 1.3 and the “fold change (FC)” value (HeLa [17]) was 1.8. The IC50 (Jurkat) was over 20 µM, the fold change (FC) [18] was 0.2 and the IC50 (HeLa [19]) was over 20 µM. For the same molecule, the fold change (FC) [20] was 0.5, the fold change (FC) [21] was 1 and the “fold change (FC)” value (HeLa [22]) was 1.
For `CC1=C2C[C@@]3(C)O[C@@](C)([C@@H]2CC1=O)[C@H]1CC(=O)[C@@](C(C)C)(CC3=O)O1`, the Kd ([8]; read-out: Kd) was 0.12 µM, the IC50 (Jurkat) was over 20 µM and the IC50 (HeLa [19]) was over 20 µM.
`CC(C)[C@@H]1CC(=O)[C@@]2(C)/C=C3\C(CC[C@@]3(C)O)[C@]3(C)O[C@@H]3CC12` (stereo partly specified) showed a Kd ([8]; read-out: Kd) of 0.045 µM, an IC50 (Jurkat) of over 20 µM and an IC50 (HeLa [19]) of over 20 µM.
`CC1=C2C[C@]3(C)C(=O)C=C(C(C)C)[C@H]3C[C@H]3O[C@@]3(C)[C@@H]2CC1=O` was tested, and the Kd [8] was “Not Active”, the IC50 (Jurkat) was over 20 µM and the IC50 (HeLa [19]) was over 20 µM.
In the case of `C=C1CC[C@H]2/C(C)=C\C[C@@H]3[C@H](C(C)C)CC(=O)[C@@]3(C)C[C@@H]12`, the Kd ([8]; read-out: Kd) is reported as 0.401 µM, the IC50 (Jurkat) is reported as over 20 µM and the IC50 (HeLa [19]) is reported as over 20 µM.
`C/C1=C/C[C@@H]2[C@H](C(C)C)CC(=O)[C@@]2(C)/C=C2/C(C)CCC12` (stereo partly specified) showed a Kd ([8]; read-out: Kd) of 0.0205 µM, an IC50 (Jurkat) of over 20 µM and an IC50 (HeLa [19]) of over 20 µM.
`CC1=C2C[C@]3(C)C(=O)C[C@@H](C(C)C)[C@H]3C/C=C(/C)[C@@H]2CC1=O` [HYPOESTENONE] showed a Kd ([8]; read-out: Kd) of 1 µM, an IC50 (Jurkat) of over 20 µM and an IC50 (HeLa [19]) of over 20 µM.
`CC1=C2C[C@]3(C)CC[C@@H](C(C)C)[C@H]3C/C=C(/C)[C@@H]2CC1=O` showed a Kd ([8]; read-out: Kd) of 0.028 µM, an IC50 (Jurkat) of over 20 µM and an IC50 (HeLa [19]) of over 20 µM.
In the case of `CC1=C2C[C@]3(C)C(=O)C=C(C(C)C)C3CC(O)/C(C)=C\2CC1=O` (stereo partly specified), the Kd [8] is reported as “Not Active”, the IC50 (Jurkat) is reported as over 20 µM and the IC50 (HeLa [19]) is reported as over 20 µM.
`CC1=C2C[C@]3(C)C(=O)C[C@@H](C(C)C)[C@H]3C[C@H]3O[C@@]3(C)[C@@H]2CC1=O` was tested, and the Kd [8] was “Not Active”, the IC50 (Jurkat) was over 20 µM and the IC50 (HeLa [19]) was over 20 µM.
Work on `CC1=C2C[C@]3(C)C(=O)C=C(C(C)C)[C@H]3C/C=C(/C)[C@@H]2CC1=O` yielded a Kd ([8]; read-out: Kd) of 1.74 µM, an IC50 (Jurkat) of over 20 µM and an IC50 (HeLa [19]) of over 20 µM.
In the case of `C/C1=C/C[C@@H]2[C@H](C(C)C)CC[C@@]2(C)CC23OC2(C)CC[C@@H]13` (stereo partly specified), the Kd [8] is reported as “Not Active”, the IC50 (Jurkat) is reported as over 20 µM and the IC50 (HeLa [19]) is reported as over 20 µM.
In the case of `CC1=CCC23OC4(C[C@]2(C)C(=O)C=C3C(C)C)[C@H](C)C(=O)C[C@@H]14` (stereo partly specified), the Kd ([8]; read-out: Kd) is reported as 0.217 µM, the IC50 (Jurkat) is reported as over 20 µM and the IC50 (HeLa [19]) is reported as over 20 µM.
`C=C1CC[C@@H]2[C@H]1C[C@]1(C)CC[C@@H](C(C)C)[C@H]1C[C@H]1O[C@@]21C` gave a Kd ([8]; read-out: Kd) of 0.13 µM, an IC50 (Jurkat) of over 20 µM and an IC50 (HeLa [19]) of over 20 µM.
With `CC(=O)O[C@H]1C[C@@](O)(C(C)C)[C@H]2C/C=C(/C)[C@@H]3CC(=O)C(C)=C3C[C@]12C` the Kd [8] was “Not Active”, the IC50 (Jurkat) was over 20 µM and the IC50 (HeLa [19]) was over 20 µM.

Reference: ChEMBL document CHEMBL4422696, “Fusicoccane Diterpenes from Hypoestes forsskaolii as Heat Shock Protein 90 (Hsp90) Modulators” (J Nat Prod, 2019)
